Screening data (PubChem)
Only some compounds are listed: those with a hit (about 4.1% of all), similar ones and a draw of the others.
KCC2 mod: modulators of human KCC2 chloride dependent transport; Q9H2X9; B-score of Tl+ flux slope (higher = more flux/activation; lower = inhibition) at 10 µM; KCC2 cells, thallium flux FluoZin-2 fluorescence; hit rate 2.2% among 190,000; AID 1456;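 active = thallium flux slope and its plate-corrected score both differing from the plate sample mean at a set confidence after two filtering rounds, in either direction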;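 note: slope of fluorescence scaled to starting intensity during 10 to 20 s after thallium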
KCNK3 inh: human KCNK3 channel inhibition, primary screen; hit rate 0.84% among 340,000; B-score at 10 µM; CHO-KCNK3 thallium flux, FluxOR fluorescence; hits give low values; AID 602410; O14649;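 active = B-score under library mean minus 4 SD, starting fluorescence ratio at most library mean plus 5 SD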;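 note: more negative B-score means stronger inhibition of thallium flux through KCNK3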
KCNK9 block: blocks the human KCNK9 two-pore domain potassium channel | Q9NPC2 | HEK293 KCNK9, FluxOR thallium flux fluorescence; hits give low values | B-score at 10 µM | hit rate 1.2% among 310,000 | AID 488922;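 active = ratio B-score over 3 SD below the library mean, with starting fluorescence within 5 SD of its mean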;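 note: negative B-score means less thallium flux so channel inhibition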
Target sequence (Q9NPC2 whole entry, looked up, the tested form may be a part): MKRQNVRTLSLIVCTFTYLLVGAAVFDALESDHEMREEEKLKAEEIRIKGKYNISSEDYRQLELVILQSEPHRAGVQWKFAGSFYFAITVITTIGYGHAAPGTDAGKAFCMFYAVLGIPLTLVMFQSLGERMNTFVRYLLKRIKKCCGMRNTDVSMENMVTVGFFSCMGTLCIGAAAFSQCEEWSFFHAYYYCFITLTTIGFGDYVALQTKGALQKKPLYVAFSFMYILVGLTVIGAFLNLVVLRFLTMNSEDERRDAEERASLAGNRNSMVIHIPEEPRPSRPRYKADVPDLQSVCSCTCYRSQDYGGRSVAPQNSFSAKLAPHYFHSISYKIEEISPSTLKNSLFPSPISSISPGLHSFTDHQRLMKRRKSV
KCNQ1 act: human KCNQ1 channel potentiation or activation; CHO-K1 KCNQ1, thallium flux FluxOR fluorescence; hits give high values; B-score at 10 µM; hit rate 0.35% among 310,000;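 active = fluorescence ratio B-score, a plate-corrected score, at least three library SD, with initial intensity B-score within 5 SD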
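assay system = KCNQ1-transfected CHO-K1 cells | medium = assay buffer with matched DMSO | probe or stimulus = depolarizing K+/Tl+ stimulus, K2SO4 and Tl2SO4 each 12.5 mM in 5x stock | dosing = single dose | incubation = dye 90 min, compound 20 min, room temperature | detection = kinetic FluxOR fluorescence, 10 s baseline plus 110 s post-stimulus | evaluation = ratio B score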
hERG rescue: compounds protecting human hERG from proarrhythmic drug block. Q12809. CHO-hERG, FluxOR thallium flux, dofetilide IC70 present. activation (rescue from dofetilide block), less the hit threshold, % at 10 µM. hit rate 0.51% among 310,000;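 active = activation above the mean of controls blocked by dofetilide plus 5 SD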;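 note: thallium influx through hERG after potassium depolarization seen as dye fluorescence rise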
KCNQ1 block: blocks the human KCNQ1 potassium channel | P51787 | CHO-K1 KCNQ1, FluxOR thallium flux fluorescence; hits give high values | B-score at 10 µM | hit rate 1.3% among 310,000 | AID 2642;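 active = compounds whose thallium flux B-score, printed positive for inhibition, exceeds three library SD while starting fluorescence stays within three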;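 note: channel opened by potassium depolarization with thallium stimulus after 20 min compound exposure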
KCC2 secondary: confirmation of human KCC2 transport modulators; shares compounds with KCC2 mod; HEK293-KCC2, thallium flux, FluoZin2 fluorescence; hits give high values; normalised thallium flux (F/F0 slope) at 10 µM; hit rate 15% among 3,700; AID 1713;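 active = thallium flux slope above the same plate's solvent-only control mean plus 3 SD; inconclusive = the two replicate wells disagree; inactive = no significant difference from solvent-only control wells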
KCC2 bumet counter: thallium flux despite bumetanide block in KCC2 cells, secondary assay 3 | hit rate 49% among 3,700 | AID 1714 | shares compounds with KCC2 mod | normalized thallium flux at 10 µM | HEK293-KCC2 + bumetanide/ouabain, thallium flux FluoZin2; hits give high values;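 active = thallium entry rate above the same plate's blocked-transporter control wells by more than 3 SD; inconclusive = the two repeat wells disagree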;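 note: raw slope of fluorescence over initial fluorescence between 10 and 20 s after thallium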
KCC2 sec2: confirmation of human KCC2 transport modulators | shares compounds with KCC2 mod | HEK293-KCC2, thallium flux FluoZin2 fluorescence; actives lie on both sides; F/F0 rise rate, 10–20 s post-thallium | normalized thallium flux at 10 µM | hit rate 23% among 3,700 | AID 1715;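 active = thallium flux slope more than 3 SD above or below the plate's solvent-only control mean, mostly below; inconclusive = the two repeat wells disagreed; inactive = no significant shift from solvent-only controls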
HEK293 Tl flux: counter-screen for KCC2 modulators: effect in parental HEK293 cells; AID 1716; thallium flux rate (normalised fluorescence) at 10 µM; hit rate 46% among 3,700; thallium flux FluoZin2, ouabain; baseline-ratio fluorescence slope, 10–20 s after thallium; shares compounds with KCC2 mod;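 active = thallium flux rate significantly above the same plate's solvent-only control wells, beyond their mean plus 3 SD; inconclusive = the two replicate wells gave conflicting results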
KCC2 ouabain: modulates human KCC2 on retest with ouabain; shares compounds with KCC2 mod; HEK293-KCC2, thallium flux FluoZin2 fluorescence; bidirectional: low = inhibitor, high = activator; raw Tl+ flux slope (below DMSO = inhibition, above = activation) at 10 µM; hit rate 48% among 3,700; AID 1717;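 active = thallium flux slope beyond 3 SD from same-plate DMSO control mean in most replicates, usually higher, sometimes lower; inconclusive = repeat tests gave conflicting results; inactive = no significant difference from controls in most replicates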;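 note: slope of initial-normalized fluorescence between seconds 10 and 20 after thallium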
HEK counter2: parental HEK flux effect, counter-screen 2 | shares compounds with KCC2 mod | HEK293 parental, thallium flux FluoZin-2 fluorescence slope | thallium flux slope at 10 µM | hit rate 33% among 3,700 | AID 1718;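 active = thallium flux slope above the same plate's solvent-control mean plus 3 SD in both duplicate wells; inconclusive = duplicate wells that disagreed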;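 note: run without ouabain in cells lacking the KCC2 cotransporter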
Large screens that a line does not name were inactive (follow-up assays come after a bar, where shown).

O=C1C2C3C=CC(C3)C2C(=O)N1c1ccc(Cc2ccncc2)cc1 (centres undefined)	none
CN(C(=O)COC(=O)/C=C/c1ccc2ccccc2n1)C1CCS(=O)(=O)C1 (centres undefined)	none
O=C(CNS(=O)(=O)c1ccccc1)NCC(=O)OCc1ccc(Br)cc1	none (no result: KCC2 mod)
CC1Sc2ccc(S(=O)(=O)N3CCC(C(=O)NCc4ccc(Cl)cc4)CC3)cc2NC1=O (centres undefined)	none (no result: KCC2 mod)
Cc1cccc(NC(=S)NNC(=O)c2csc(C)c2)c1	KCC2 mod 4.5 | KCC2 secondary inconclusive | KCC2 bumet counter 0.0188 | KCC2 sec2 inactive | HEK293 Tl flux 0.0173 | KCC2 ouabain inconclusive | HEK counter2 0.0195
COc1ccc(C)cc1NS(=O)(=O)c1ccc2c(c1)N(C(C)=O)CCO2	none (no result: KCC2 mod)
COc1ccc2nc(SCC(=O)Nc3ccc4c(c3)OCCO4)[nH]c2c1	KCC2 mod -2.5 | KCC2 secondary inactive | KCC2 bumet counter inactive | KCC2 sec2 inactive | HEK293 Tl flux inactive | KCC2 ouabain inactive | HEK counter2 inactive
N#CCSc1nc2ccccc2c(=O)n1C1CCCCC1	none
CC(C)(C)c1ccc(-c2n[nH]c(=S)n2/N=C/c2ccncc2)cc1	KCC2 mod 5.6 | KCC2 secondary inactive | KCC2 bumet counter 0.018 | KCC2 sec2 inactive | HEK293 Tl flux 0.013 | KCC2 ouabain inconclusive | HEK counter2 inactive
Cn1nnnc1N=N/C(=N/Nc1ccccc1)c1ccccc1	KCC2 mod 60 | KCC2 secondary 0.026 | KCC2 bumet counter 0.094 | KCC2 sec2 0.057 | HEK293 Tl flux 0.044 | KCC2 ouabain 0.052 | HEK counter2 0.045
Cc1ccc(-c2cc(C(=O)N3CCCc4ccccc43)c3ccccc3n2)cc1	none
COc1cccc(C(=O)NC(=S)Nc2ccccc2N2CCOCC2)c1	none (no result: KCC2 mod)
S=c1nc(SCc2ccccc2)[nH]c2ccccc12	KCC2 mod 120, KCNQ1 act 54, hERG rescue 73.6 | KCC2 secondary 0.0187 | KCC2 bumet counter 0.0975 | KCC2 sec2 0.104 | HEK293 Tl flux 0.108 | KCC2 ouabain 0.095 | HEK counter2 0.105
Cc1c(C(=O)N(Cc2ccco2)Cc2cccs2)oc2ccccc12	none (no result: KCC2 mod, KCNK9 block, KCNQ1 act, hERG rescue, KCNQ1 block)
Cc1cc(C)c(C#N)c(OCC(=O)c2ccccc2)n1	none | KCC2 secondary inactive | KCC2 bumet counter inactive | KCC2 sec2 inconclusive | HEK293 Tl flux inactive | KCC2 ouabain inactive | HEK counter2 inactive
COc1ccccc1/C(C)=N/NC(=S)NCc1ccccc1	KCC2 mod 6.9 | KCC2 secondary inactive | KCC2 bumet counter 0.015 | KCC2 sec2 inactive | HEK293 Tl flux 0.015 | KCC2 ouabain inconclusive | HEK counter2 0.014
C=CCN(c1cccc(C(F)(F)F)c1)S(=O)(=O)c1cccc(C(=O)OCC(=O)NCCC)c1	KCC2 mod -4.2 | KCC2 secondary inconclusive | KCC2 bumet counter inactive | KCC2 sec2 0.024 | HEK293 Tl flux 0.0059 | KCC2 ouabain 0.014 | HEK counter2 inconclusive
CCN(CC)S(=O)(=O)c1ccc(NC(=O)CSc2ncnc3ccccc23)cc1	KCC2 mod -5.2 | KCC2 secondary inactive | KCC2 bumet counter inactive | KCC2 sec2 inconclusive | HEK293 Tl flux inactive | KCC2 ouabain 0.013 | HEK counter2 inactive
CSc1nc(=S)cc(C)[nH]1	KCC2 mod 16.1 | KCC2 secondary inactive | KCC2 bumet counter 0.0181 | KCC2 sec2 0.0386 | HEK293 Tl flux 0.0224 | KCC2 ouabain 0.0282 | HEK counter2 0.0231
CCOC(=O)c1sc2nc(C)nc(NCc3cccnc3)c2c1C	none
